STAT1 blocker: inhibitors of IFN-gamma induced STAT1 signaling | NIH 3T3 STAT1-luciferase reporter, luminescence | inhibition, % at 5.5 µM | 200,000 compounds, 0.35% hits | AID 920;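 active = inhibition above a set limit, the mean inhibition across all tested compounds plus 3 SD, cut at about 34% in these data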;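 also: 0% = IFN-gamma with DMSO and 100% = IFN-gamma with 300 µM nifuroxazide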
FLuc inh counter: inhibits firefly luciferase, flagging false hits in luciferase inhibition screens; ATPLite firefly luciferase biochemical luminescence, 10 min; 200,000 compounds, 1.5% hits; inhibition, % at 10 µM;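 active = inhibition above about 50% when tested at 10 µM, limit read from the data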
Target sequence (P08659 whole entry, looked up): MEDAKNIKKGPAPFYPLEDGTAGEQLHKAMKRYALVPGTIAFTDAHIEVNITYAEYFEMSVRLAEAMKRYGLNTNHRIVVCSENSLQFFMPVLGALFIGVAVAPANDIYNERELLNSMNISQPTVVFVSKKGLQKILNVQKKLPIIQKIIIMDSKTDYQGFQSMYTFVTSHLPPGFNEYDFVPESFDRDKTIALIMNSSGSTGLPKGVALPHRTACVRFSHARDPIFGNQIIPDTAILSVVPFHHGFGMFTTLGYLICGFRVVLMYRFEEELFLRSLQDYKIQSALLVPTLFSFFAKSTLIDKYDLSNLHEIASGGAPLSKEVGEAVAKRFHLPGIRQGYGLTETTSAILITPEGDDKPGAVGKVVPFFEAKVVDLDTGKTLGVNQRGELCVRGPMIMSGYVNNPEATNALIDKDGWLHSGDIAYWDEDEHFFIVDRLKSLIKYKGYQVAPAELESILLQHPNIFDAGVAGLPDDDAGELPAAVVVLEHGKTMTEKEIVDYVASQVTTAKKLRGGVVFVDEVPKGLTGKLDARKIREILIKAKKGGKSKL
FLuc act counter: firefly luciferase counter-screen for stimulation assays; ATPlite luciferase biochemical, luminescence, 10 min; 0 = ATP-free wells, 1 = DMSO control; P08659; 200,000 tested, under 10 active; activation factor at 10 µM;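 active = luciferase activation factor, scaled between plate controls, of at least 2 with compound at 10 µM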
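test system = cell-free luciferase reagent | medium = PBS as buffer for the ATP substrate | dosing = test compounds dosed from 2 mM stocks in 100% DMSO | incubation = 10 min at ambient temperature | detection = luminescence measurement of luciferase light output | benchmarks = low control with PBS replacing ATP, high control enzyme plus ATP without compound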
STAT3 activator: STAT3 signaling activation. U3A cells, IL-6 STAT3-luciferase reporter, luminescence; 100% = signal with IL-6 EC80 alone. activation (% of control), % at 5.6 µM. 190,000 compounds, 0.91% hits. AID 871;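 active = activation above the screen-wide mean of compound activation plus 3 SD, cut at about 130% in these data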;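 also: 0% = background luminescence of wells with medium and substrate only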
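Detection: reporter luminescence signal / Assay system: STAT1-lacking human U3A cells, STAT3 luciferase reporter / Incubation: compound pre-incubation 1 h before IL-6, then 6 h stimulation at 37 °C / Control set: IL-6-only high control / Read-out: % activation relative to IL-6 control / Probe or stimulus: Interleukin-6, 33 ng/mL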
STAT3 blocker: reduces IL-6 driven STAT3 reporter signal; U3A cells, IL-6 STAT3-luciferase reporter, luminescence; host cell line lacks STAT1; inhibition, % at 5.5 µM; 190,000 compounds, 0.89% hits;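 active = inhibition above the mean inhibition across all screened compounds plus 3 SD, cut at about 44% in these data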;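 also: 0% = DMSO only wells and 100% = 100 µM nifuroxazide control wells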
STAT1 activator: STAT1 signaling activation | NIH 3T3 STAT1-luciferase reporter, IFN-gamma, luminescence; 100% = IFN-gamma alone, no compound | activation (% of control), % at 5.5 µM | 200,000 compounds, 2.6% hits;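 active = activation above the screen-wide mean activation plus 3 SD, cut at about 130% in these data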;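 also: raw ratio to IFN-gamma control signal so 100% means no change and 0% no light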
* hit, by the source's call; . = no result given. In the library only some 4.9% were active in any assay of this set; here they are far more common.

SMILES | STAT1 blocker | FLuc inh counter | FLuc act counter | STAT3 activator | STAT3 blocker | STAT1 activator
Cc1ccc(C(=O)N2N=C3c4ccccc4S(=O)(=O)N3[C@H]2N(C)C)cc1 | -2 | -2 | 1 | 105 | -4 | 100
CCOc1ccc(NC(=O)c2cccnc2C(=O)O)cc1 | 1 | 5 | 1 | 81 | 26 | 99
CCOc1ccc2nc(NC(=O)c3cccnc3)sc2c1 | -37 | 60* | 0.4 | 106 | -2 | 132*
COc1ccc2oc(=O)c(-c3nc(C)cs3)cc2c1 | -39 | 17 | 0.8 | 94 | 13 | 135*
Cc1ccc(OCCn2cccn2)c(C)c1 | -6 | -2 | 1 | 92 | 12 | 105
O=C(O)c1ccc(COc2ccc(CO)cc2Cl)cc1 | -9 | 20 | 0.8 | 107 | -6 | 108
CNC(=O)CCc1nc(-c2ccc(C(C)(C)C)cc2)no1 | -6 | 58* | 0.4 | 103 | -1 | 106
O=C(CSc1nccn1-c1ncc(C(F)(F)F)cc1Cl)c1ccc(Cl)cc1 | -36 | -1 | 1 | 197* | -101 | 133*
Cc1cc(C(F)F)nn1CC(=O)Nc1cc([N+](=O)[O-])ccc1F | 0 | -8 | 1.1 | 94 | 9 | 99
COc1cc(NC(=O)c2cc3sccc3n2C)cc(OC)c1 | -36 | 20 | 0.8 | 131 | -31 | 132*
CN(C)C(=S)SCC(=O)Nc1ccc(Cl)cc1Cl | -21 | -7 | 1.1 | 90 | 14 | 119
Cc1ccc2nc(-c3sc4nc(C)ccc4c3N)[nH]c2c1 | -19 | 62* | 0.4 | 82 | 23 | 118
COc1ccc(C(=O)c2c[nH]c3ccccc23)cc1 | -43 | 64* | 0.4 | 109 | -12 | 134*
COCC(=O)Nc1cc(C(=O)Nc2ccccc2)ccc1Cl | 1 | 27 | 0.7 | 91 | 16 | 97
CCc1cccc2c(C(=O)COC(=O)c3c(C)noc3C)c[nH]c12 | -9 | 0 | 1 | 94 | 10 | 108
COc1cccc(C(=O)/C=C/Nc2ccc(S(=O)(=O)Nc3cnc4ccccc4n3)cc2)c1 | -41 | 1 | 1 | 112 | -10 | 137*
O=C(NCc1ccco1)/C(=C\c1cccs1)NC(=O)c1ccco1 | -5 | -1 | 1 | 108 | -4 | 102
Clc1ccc(Cn2ncc3c(N4CCCCC4)ncnc32)cc1 | 3 | -6 | 1.1 | 91 | 14 | 97
Cc1cc(C(=O)NCC(C)C)c2ccccc2n1 | 4 | 60* | 0.4 | 110 | -6 | 96
COc1ccc(-c2nc3ccccc3s2)cc1 | 73* | 92* | 0.1 | 27 | 85* | 33
Cc1noc(C)c1COc1ccc(C(=O)Nc2cccnc2)cc1 | 1 | -8 | 1.1 | 97 | 6 | 97
N#C/C(=C\c1ccccn1)c1nc2ccccc2s1 | -13 | 68* | 0.3 | 107 | -2 | 112
COC(=O)c1ccc(NC(=O)c2cc3sccc3n2C)cc1 | -25 | 11 | 0.9 | 89 | 16 | 123
Cc1ccc(CN2CCNC(=O)C2CC(=O)NCC(F)(F)F)o1 (stereo not given) | -1 | -3 | 1 | 100 | 2 | 99
COc1cccc(/C=N/NC(=S)Nc2cccc(C(=O)O)c2)c1O | 68* | 62* | 0.4 | 45 | 66* | 36
SMILES | STAT1 blocker | FLuc inh counter | FLuc act counter | STAT3 activator | STAT3 blocker | STAT1 activator
O=C(COc1c(Br)cc(Br)c2cccnc12)N1CCCCC1 | -1 | -6 | 1.1 | 119 | -15 | 99
COc1ccc(C2=NO[C@@H]3[C@@H]4C[C@@H]([C@H]5C(=O)N(C)C(=O)[C@@H]45)[C@H]23)cc1 | 7 | -9 | 1.1 | 96 | 5 | 94
COc1ccc(S(=O)(=O)NCC2CCCN(CC(C)(C)C)C2)cc1 (stereo not given) | -9 | -7 | 1.1 | 106 | 0 | 106
CC12CN(C(=S)Nc3ccccc3)CC(C)(CN(C(=S)Nc3ccccc3)C1)C2=O | -4 | -1 | 1 | 102 | 0 | 102
CCn1nc(C)c(CNC(=O)Nc2ccc3c(c2)OCO3)c1C | -19 | 49 | 0.5 | 109 | -9 | 115
O=C(NCc1cccnc1)C(=O)Nc1ccc2c(c1)OCO2 | -15 | 3 | 1 | 104 | -2 | 114
COc1ccc(-c2csc(Nc3ccc(C)cn3)n2)cc1 | -42 | 7 | 0.9 | 95 | 12 | 139*
C=CCn1c(/N=C/c2ccc(N(C)C)cc2)nc2ccccc21 | 4 | 94* | 0.1 | 95 | 9 | 97
CCOc1ccc(NC(=O)c2ccc(CC)s2)c([N+](=O)[O-])c1 | -39 | 2 | 1 | 99 | 6 | 133*
N#CC1=C2C=CC=CN2CC1=O | -49 | 3 | 1 | 112 | -11 | 144*
Cc1ccccc1Nc1nn2c(=O)c3ccccc3nc2s1 | -41 | 39 | 0.6 | 95 | 8 | 138*
Cc1nnc(Oc2ccccc2)c2ccccc12 | -12 | 4 | 1 | 80 | 26 | 111
c1ccc2c(-c3nc(-c4ccncc4)no3)cccc2c1 | -32 | -4 | 1 | 136* | -37 | 129*
Cc1ccccc1C(=O)N1CCC(C(=O)Nc2ccc3c(c2)OCO3)CC1 | -7 | -4 | 1 | 99 | -1 | 106
Cn1c(-c2cccs2)nc2ccccc21 | -49 | 24 | 0.8 | 87 | 22 | 142*
Cc1cccc2sc(NNC(=O)c3cc(=O)c4ccccc4o3)nc12 | 0 | 44 | 0.6 | . | . | 98
CN(C)/N=C/c1ccc(N2CCOCC2)cc1 | -27 | 63* | 0.4 | 95 | 9 | 122
C=CCOc1ccc(C(=O)NC2CCCCC2)cc1 | -33 | 24 | 0.8 | 106 | -6 | 132*
O=c1c2ccccc2cnn1-c1nc2ccccc2[nH]1 | 94* | 98* | 0 | 9 | 107* | 12
O=C(Nc1ccc(-c2cn3ccccc3n2)cc1)c1ccc(Cl)cc1 | -6 | 0 | 1 | 78 | 28 | 105
CCOc1ccc(OCc2cccc(C(=O)O)c2)cc1 | . | 93* | 0.1 | . | . | .
CCn1c(C)nc2cc(C(=O)N/N=C/c3ccccc3)ccc21 | -48 | 25 | 0.8 | 91 | 16 | 145*
O=C(NC(=S)NCC1CCCO1)c1ccc([N+](=O)[O-])cc1 (stereo not given) | 11 | -3 | 1 | 97 | 5 | 90
C/C(=N\NC(=O)c1ccc2c(c1)OCO2)c1ccc2c(c1)OCO2 | -27 | 44 | 0.6 | 103 | -1 | 125

Screening data: PubChem BioAssay, several laboratories
